{
  "source": "PubChem BioAssay AID602126",
  "about": "(Broad Institute, 2011)",
  "note": "The source made the active and inactive calls.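 How the source made its calls: active means compounds cutting cell ATP light whose fitted AC50 is at most double the top dose tried; inconclusive means flat moderate signal loss, or an unreliable curve fit; inactive means the rest.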",
  "data": [
    {"test_system": "not listed separately", "test": "ldlA[mSR-BI] cell viability loss – CellTiter-Glo luminescence, 24 h, dry powder, set 5, cytotoxicity control for SR-BI HDL uptake inhibitor project, dose response (AID 602126)", "conditions": "ldlA[mSR-BI] CHO cells viability, CellTiter-Glo ATP luminescence, 24 h; at 30 µM (top of the series)", "summary_of_the_method": "(§1)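 Technique: CellTiter-Glo ATP luminescence; System: ldlA[mSR-BI] cells, cell viability measurement; Amount: 4,000 ldlA[mSR-BI] cells per well; Incubation: 24 h compound exposure at 37 °C, then 10 min with detection reagent.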", "values": [
      {"smiles": "C[C@H]1CN([C@@H](C)CO)C(=O)c2cc(NC(=O)Cc3cn(C)c4ccccc34)ccc2O[C@H]1CN(C)S(=O)(=O)c1ccc(F)cc1", "activity change, negative = cytotoxicity": "-19.8% (inactive)"}
    ]},
    {"test_system": "not listed separately", "test": "ldlA[mSR-BI] cell viability loss – CellTiter-Glo luminescence, 24 h, dry powder, set 5, cytotoxicity control for SR-BI HDL uptake inhibitor project, dose response (AID 602126)", "conditions": "ldlA[mSR-BI] CHO cells viability, CellTiter-Glo ATP luminescence, 24 h; at 35 µM (top of the series)", "summary_of_the_method": "as §1", "values": [
      {"smiles": "C[C@H]1CN([C@@H](C)CO)C(=O)c2cccc(NC(=O)Nc3ccccc3)c2O[C@@H]1CN(C)S(C)(=O)=O", "activity change, negative = cytotoxicity": "1.04% (inactive)"},
      {"smiles": "COc1ccc(-c2nnn(CC(=O)N(C)C(C)C(=O)NC3CCCC3)n2)cc1OC", "note": "(centres undefined)", "activity change, negative = cytotoxicity": "-6.96% (inactive)"},
      {"smiles": "Cc1ccc(-c2nnc(N3CCC(C)CC3)c3ccccc23)cc1C", "activity change, negative = cytotoxicity": "-8.22% (inactive)"},
      {"smiles": "CC(C)OCCCNC(=O)c1ccc(C2SCC(=O)N2Cc2ccco2)cc1", "note": "(centres undefined)", "activity change, negative = cytotoxicity": "-15.7% (inactive)"},
      {"smiles": "CCC(=O)N1CCc2cc(-c3cnc(NC(=O)c4ccco4)[nH]3)ccc21", "activity change, negative = cytotoxicity": "2.33% (inactive)"},
      {"smiles": "CCC(=O)N1CCc2cc(-c3csc(NC(=O)c4cc5cccnc5o4)n3)ccc21", "activity change, negative = cytotoxicity": "-0.539% (inactive)"},
      {"smiles": "CCCn1ccc2cc(-c3csc(NC(=O)c4ccco4)n3)ccc21", "activity change, negative = cytotoxicity": "-34.1% (inactive)"},
      {"smiles": "C[C@@H]1CN([C@H](C)CO)C(=O)c2cc(NC(=O)Cc3cn(C)c4ccccc34)ccc2O[C@H]1CN(C)C(=O)Nc1ccc(F)cc1", "activity change, negative = cytotoxicity": "-8.77% (inactive)"},
      {"smiles": "C[C@@H]1CN([C@@H](C)CO)C(=O)c2cc(NC(=O)Cc3cn(C)c4ccccc34)ccc2O[C@H]1CN(C)S(=O)(=O)c1ccc(F)cc1", "activity change, negative = cytotoxicity": "-9.34% (inactive)"},
      {"smiles": "COc1ccc(-c2nnn(CC(=O)N(C3CCCCC3)C(C)C(=O)NC(C)(C)C)n2)cc1OC", "note": "(centres undefined)", "activity change, negative = cytotoxicity": "-2.38% (inactive)"},
      {"smiles": "CC(C)(C)NC(=O)N1CCN(c2ncccc2C(F)(F)F)CC1", "activity change, negative = cytotoxicity": "-9.57% (inactive)"},
      {"smiles": "Cc1cc(C)c2c(c1)NC(c1cc3c(cc1Br)OCO3)C1CC=CC21", "note": "(centres undefined)", "activity change, negative = cytotoxicity": "-26.7% (inactive)"},
      {"smiles": "CCC(=O)N1CCc2cc(-c3coc(N)n3)ccc21", "activity change, negative = cytotoxicity": "3.91% (inactive)"},
      {"smiles": "COc1cccc(-c2nnn(CC(=O)N(C3CCCCC3)C(C)C(=O)NC3CCCC3)n2)c1", "note": "(centres undefined)", "activity change, negative = cytotoxicity": "-12.4% (inactive)"},
      {"smiles": "C[C@H]1CN([C@@H](C)CO)C(=O)c2cccc(NS(C)(=O)=O)c2O[C@@H]1CN(C)Cc1ccc(Cl)c(Cl)c1", "activity change, negative = cytotoxicity": "-10.3% (inactive)"},
      {"smiles": "C[C@@H]1CN([C@H](C)CO)C(=O)c2cc(NC(=O)Cc3cn(C)c4ccccc34)ccc2O[C@H]1CN(C)S(=O)(=O)c1ccc(F)cc1", "activity change, negative = cytotoxicity": "-29.1% (inactive)"},
      {"smiles": "CC(C(=O)NC1CCCC1)N(C(=O)Cn1nnc(-c2ccccc2Cl)n1)C1CCCCC1", "note": "(centres undefined)", "activity change, negative = cytotoxicity": "-11.7% (inactive)"},
      {"smiles": "COc1ccc(-c2nnn(CC(=O)N(C3CCCCC3)C(C)C(=O)NC(C)C)n2)cc1OC", "note": "(centres undefined)", "activity change, negative = cytotoxicity": "-0.753% (inactive)"},
      {"smiles": "CCC(=O)N1CCc2cc(-c3csc(NC(=O)c4cocn4)n3)ccc21", "activity change, negative = cytotoxicity": "-6.6% (inactive)"},
      {"smiles": "C[C@@H]1CN([C@H](C)CO)C(=O)c2cc(NC(=O)Cc3cn(C)c4ccccc34)ccc2O[C@H]1CN(C)S(=O)(=O)c1ccc(Cl)cc1", "activity change, negative = cytotoxicity": "-18.6% (inactive)"},
      {"smiles": "CC(C(=O)NC1CCCC1)N(C(=O)Cn1nnc(-c2ccc(F)cc2)n1)C1CCCCC1", "note": "(centres undefined)", "activity change, negative = cytotoxicity": "-24.9% (inactive)"},
      {"smiles": "C[C@H](CO)N1C[C@H](C)[C@H](CN(C)S(=O)(=O)c2ccc(F)cc2)Oc2ccc(NS(C)(=O)=O)cc2C1=O", "activity change, negative = cytotoxicity": "11.2% (inactive)"},
      {"smiles": "C[C@H](CO)N1C[C@H](C)[C@H](CN(C)S(=O)(=O)c2ccc(F)cc2)Oc2ccc(NC(=O)Cc3ccccc3)cc2C1=O", "activity change, negative = cytotoxicity": "-6.53% (inactive)"},
      {"smiles": "O=C(Nc1nc(-c2ccc3c(c2)CCN3C(=O)C2CC2)cs1)c1ccco1", "activity change, negative = cytotoxicity": "-26.1% (inactive)"},
      {"smiles": "O=C(Nc1ccc(-c2nc3cc(NC(=O)c4ccc(NC(=O)c5cccc6ccccc56)cc4)ccc3[nH]2)cc1)c1ccc(NC(=O)c2cccc3ccccc23)cc1", "activity change, negative = cytotoxicity": "-8.2% (inactive)"},
      {"smiles": "Cc1cc(C(=O)C(C)OC(=O)C2=NNC(=O)CC2)c(C)n1-c1ccc(OC(F)F)cc1", "note": "(centres undefined)", "activity change, negative = cytotoxicity": "-26.5% (inactive)"},
      {"smiles": "COc1ccc(-c2nnn(CC(=O)N(C3CC3)C(C)C(=O)NC3CCCC3)n2)cc1OC", "note": "(centres undefined)", "activity change, negative = cytotoxicity": "-16% (inactive)"},
      {"smiles": "CNC[C@@H]1Oc2ccc(NC(=O)Cc3cn(C)c4ccccc34)cc2C(=O)N([C@H](C)CO)C[C@H]1C", "activity change, negative = cytotoxicity": "2.26% (inactive)"},
      {"smiles": "COC(=O)N1CCc2cc(-c3csc(NC(=O)c4ccco4)n3)ccc21", "activity change, negative = cytotoxicity": "-18.6% (inactive)"},
      {"smiles": "CC(C(=O)NC1CCCC1)N(C(=O)Cn1nnc(-c2ccccc2F)n1)C1CCCCC1", "note": "(centres undefined)", "activity change, negative = cytotoxicity": "-27.4% (inactive)"},
      {"smiles": "CCC(=O)N1CCc2cc(-c3csc(NC(=O)c4ccno4)n3)ccc21", "activity change, negative = cytotoxicity": "0.915% (inactive)"},
      {"smiles": "CCC(=O)N1CCc2cc(-c3coc(NC(=O)c4ccco4)n3)ccc21", "activity change, negative = cytotoxicity": "-8.19% (inactive)"},
      {"smiles": "COc1ccc(-c2nnn(CC(=O)N(C3CCCCC3)C(C)C(=O)NC3CCCC3)n2)cc1OC", "note": "(centres undefined)", "activity change, negative = cytotoxicity": "-8.68% (inactive)"},
      {"smiles": "CC(OC(=O)c1cccc(NS(C)(=O)=O)c1)C(=O)Nc1ccc(N2CCOCC2)cc1", "note": "(centres undefined)", "activity change, negative = cytotoxicity": "-6.16% (inactive)"},
      {"smiles": "C[C@@H]1CN([C@@H](C)CO)C(=O)c2cc(NC(=O)Cc3cn(C)c4ccccc34)ccc2O[C@H]1CN(C)S(=O)(=O)c1ccc(Cl)cc1", "activity change, negative = cytotoxicity": "-7.85% (inactive)"},
      {"smiles": "Nc1ccc(C(=O)Nc2ccc(-c3nc4ccc(NC(=O)c5ccc(N)cc5)cc4[nH]3)cc2)cc1", "activity change, negative = cytotoxicity": "-13.9% (inactive)"},
      {"smiles": "C[C@@H]1CN([C@H](C)CO)C(=O)Cc2cc(NC(=O)Cc3cn(C)c4ccccc34)ccc2O[C@H]1CN(C)S(=O)(=O)c1ccc(F)cc1", "activity change, negative = cytotoxicity": "-14% (inactive)"},
      {"smiles": "CCC(=O)N1CCc2cc(-c3csc(NC(=O)C4CCCC4)n3)ccc21", "activity change, negative = cytotoxicity": "0.408% (inactive)"},
      {"smiles": "Cc1ccc(-c2nnn(CC(=O)N(C3CCCCC3)C(C)C(=O)NC3CCCC3)n2)cc1", "note": "(centres undefined)", "activity change, negative = cytotoxicity": "-2.67% (inactive)"},
      {"smiles": "COc1ccccc1-c1nnn(CC(=O)N(C2CCCCC2)C(C)C(=O)NC2CCCC2)n1", "note": "(centres undefined)", "activity change, negative = cytotoxicity": "1.77% (inactive)"},
      {"smiles": "CCC(=O)Nc1ccc(-c2csc(NC(=O)c3ccco3)n2)cc1", "activity change, negative = cytotoxicity": "-1.37% (inactive)"},
      {"smiles": "C[C@H]1CN([C@@H](C)CO)C(=O)c2cccc(NC(=O)Nc3ccccc3)c2O[C@@H]1CN(C)Cc1ccc(C(F)(F)F)cc1", "activity change, negative = cytotoxicity": "-30.4% (inactive)"},
      {"smiles": "CCC(=O)N1CCc2cc(-c3csc(NC(=O)c4ccc(F)c(OC)c4)n3)ccc21", "activity change, negative = cytotoxicity": "-10.7% (inactive)"},
      {"smiles": "C[C@H](CO)N1C[C@H](C)[C@@H](CN(C)S(=O)(=O)c2ccc(F)cc2)Oc2ccc(NC(=O)Cc3cn(C)c4ccccc34)cc2C1=O", "activity change, negative = cytotoxicity": "-14% (inactive)"},
      {"smiles": "COc1ccc(-c2nnn(CC(=O)N(C3CCCCC3)C(C)C(=O)NC3CC3)n2)cc1OC", "note": "(centres undefined)", "activity change, negative = cytotoxicity": "-10.4% (inactive)"},
      {"smiles": "C[C@H]1CN([C@@H](C)CO)C(=O)c2cc(NC(=O)Cc3cn(C)c4ccccc34)ccc2O[C@@H]1CN(C)S(=O)(=O)c1ccc(F)cc1", "activity change, negative = cytotoxicity": "-15.6% (inactive)"},
      {"smiles": "C[C@H]1CN([C@@H](C)CO)C(=O)c2cccc(NC(=O)Nc3ccccc3)c2O[C@@H]1CN(C)C", "activity change, negative = cytotoxicity": "-7.64% (inactive)"},
      {"smiles": "CCC(=O)N1CCc2cc(-c3cnc(NC(C)=O)[nH]3)ccc21", "activity change, negative = cytotoxicity": "-35.4% (inactive)"},
      {"smiles": "CC(C(=O)NC1CCCC1)N(C(=O)Cn1nnc(-c2ccc3c(c2)OCO3)n1)C1CCOCC1", "note": "(centres undefined)", "activity change, negative = cytotoxicity": "-7.76% (inactive)"},
      {"smiles": "C[C@H]1CN([C@@H](C)CO)C(=O)c2cccc(NC(=O)Nc3ccccc3)c2O[C@@H]1CN(C)Cc1ccc(Cl)c(Cl)c1", "activity change, negative = cytotoxicity": "-98.2% (inactive)"},
      {"smiles": "C[C@@H]1CN([C@H](C)CO)C(=O)c2cc(NC(=O)Cc3cn(C)c4ccccc34)ccc2O[C@H]1CN(C)S(C)(=O)=O", "activity change, negative = cytotoxicity": "-4.54% (inactive)"},
      {"smiles": "CCC(=O)N1CCc2cc(-c3csc(/N=C(/OC)c4cc(OC)cc(OC)c4)n3)ccc21", "activity change, negative = cytotoxicity": "-10.7% (inactive)"}
    ]},
    {"test_system": "ldlA[mSR-BI] CHO cells viability, CellTiter-Glo ATP luminescence, 24 h", "test": "ldlA[mSR-BI] cell viability loss – CellTiter-Glo luminescence, 24 h, dry powder, set 5, cytotoxicity control for SR-BI HDL uptake inhibitor project, dose response (AID 602126)", "conditions": "not given", "summary_of_the_method": "as §1", "values": [
      {"smiles": "C[C@@H]1CN([C@H](C)CO)C(=O)c2cc(NC(=O)Cc3cn(C)c4ccccc34)ccc2O[C@H]1CN(C)S(=O)(=O)c1ccc(Cl)cc1", "AC50": "> 70 µM (inactive)"}
    ]}
  ]
}
